Key:
[1] = tested on: Vero; experiment: Cytotoxicity against african green monkey Vero cells; assay type: cell-based; details: chlorocebus sabaeus
Outline: (§1)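 Cytotoxicity was profiled in three cell types: primary human peripheral blood mononuclear (PBM) cells, CEM (a human T-cell-derived line) and Vero (African green monkey kidney epithelial cells).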

[2] = tested on: CCRF-CEM; experiment: Cytotoxicity against human CEM cells; assay type: cell-based; outline: as §1
[3] = tested on: Hepatitis C virus; experiment: Antiviral activity against Hepatitis C virus infected in human HuH7 cells assessed as viral RNA replication; assay type: functional, organism-based, Hepacivirus hominis; details: Huh-7
Outline: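 Subgenomic HCV replicon in Huh7 cells; inhibition of HCV RNA replication measured by extraction and amplification of HCV RNA. Each concentration run in triplicate and reported as mean; EC50 derived.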

[4] = tested on: PBMC; experiment: Cytotoxicity against human PBMC; assay type: cell-based; outline: as §1
[5] = tested on: Huh-7; experiment: Cytotoxicity against human HuH7 cells; assay type: cell-based
Outline: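 Huh7 cytotoxicity measured together with the replicon antiviral assay, by extraction and amplification of ribosomal RNA. Each concentration run in triplicate and reported as mean.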

| Structure (SMILES) | CC50 [1] [µM] | CC50 [2] [µM] | EC50 [3] [µM] | EC90 [3] [µM] | CC50 [4] [µM] | CC50 [5] [µM] |
| --- | --- | --- | --- | --- | --- | --- |
| CCCC(NC(=O)C1N(C(=O)[C@@H](NC(=O)[C@@H](NC(=O)c2cnccn2)C2CCCCC2)C(C)(C)C)CC12Cc1ccccc1C2)C(=O)C(=O)NC1CC1 (stereo partly drawn) | > 100 | 72 | > 10 | > 10 | > 100 | > 10 |
| CCCC(NC(=O)C1N(C(=O)[C@@H](NC(=O)NC2CCCCC2)C(C)(C)C)CC12Cc1ccccc1C2)C(=O)C(=O)NC1CC1 (stereo partly drawn) | 44 |  | 8.9 | 30 | 30 | 8.2 |
| CC(C)(C)[C@H](NC(=O)[C@@H](NC(=O)c1cnccn1)C1CCCCC1)C(=O)N1CC2(Cc3ccccc3C2)C1C(=O)NC(CC1CC1)C(=O)C(=O)NC1CC1 (stereo partly drawn) | > 100 | 14 | 0.8 | 1.5 | 12 |  |
| CCCC(NC(=O)C1CCN1C(=O)[C@@H](NC(=O)[C@@H](NC(=O)c1cnccn1)C1CCCCC1)C(C)(C)C)C(=O)C(=O)NC1CC1 (stereo partly drawn) | > 100 | > 100 | > 10 | > 10 | > 100 | > 10 |
| CCCC(NC(=O)C1N(C(=O)[C@@H](NC(=O)NC(C)(C)C)C(C)(C)C)CC12Cc1ccccc1C2)C(=O)C(=O)NC1CC1 (stereo partly drawn) | > 100 |  | 13 | 31 | > 100 | 27 |
| CCCC(NC(=O)C1CCN1C(=O)[C@@H](NC(=O)[C@@H](NC(=O)c1cnccn1)C1CCCCC1)C(C)(C)C)C(=O)C(=O)NCCOC (stereo partly drawn) | > 100 | 38 | > 10 | > 10 | > 100 | > 10 |
| CC(C)(C)[C@H](NC(=O)NC1CCCCC1)C(=O)N1CC2(Cc3ccccc3C2)C1C(=O)NC(CC1CCC1)C(=O)C(=O)NC1CC1 (stereo partly drawn) | 26 | 15 | 5.8 | 9.8 | 15 | 5.5 |
| CC(C)(C)[C@H](NC(=O)[C@@H](NC(=O)c1cnccn1)C1CCCCC1)C(=O)N1CC2(Cc3ccccc3C2)C1C(=O)NC(CC1CCC1)C(=O)C(=O)NC1CC1 (stereo partly drawn) | > 100 | 43 | 0.7 | 1 | 29 |  |
| CCCC(NC(=O)C1N(C(=O)[C@@H](NC(=O)CC(C)(C)C)C(C)(C)C)CC12Cc1ccccc1C2)C(=O)C(=O)NC1CC1 (stereo partly drawn) | 46 | 35 | > 10 | > 10 | 44 | > 10 |
| CCCC(NC(=O)C1N(C(=O)[C@@H](NC(=O)C2CCCCC2)C(C)(C)C)CC12Cc1ccccc1C2)C(=O)C(=O)NC1CC1 (stereo partly drawn) | 43 | 22 | > 10 | > 10 | 31 | 10 |
| C=CCNC(=O)C(=O)C(CCC)NC(=O)C1CCN1C(=O)[C@@H](NC(=O)[C@@H](NC(=O)c1cnccn1)C1CCCCC1)C(C)(C)C (stereo partly drawn) | > 100 | 30 | > 10 | > 10 | 27 | > 10 |
| CCCC(NC(=O)C1N(C(=O)[C@@H](NC(=O)NC2CCCC2)C(C)(C)C)CC12Cc1ccccc1C2)C(=O)C(=O)NC1CC1 (stereo partly drawn) | 95 |  | > 10 | > 10 | > 100 | > 10 |
| CCCC(NC(=O)C1N(C(=O)[C@@H](NC(=O)Nc2ccc(OC)cc2)C(C)(C)C)CC12Cc1ccccc1C2)C(=O)C(=O)NC1CC1 (stereo partly drawn) | 43 |  | > 10 | > 10 | 22 | > 10 |
| CCCC(NC(=O)C1CCN1C(=O)[C@@H](NC(=O)[C@@H](NC(=O)c1cnccn1)C1CCCCC1)C(C)(C)C)C(=O)C(=O)NCCF (stereo partly drawn) | > 100 | 52 | > 10 | > 10 | 80 | > 10 |
| CCCC(NC(=O)C1N(C(=O)[C@@H](NC(=O)Nc2ccccc2)C(C)(C)C)CC12Cc1ccccc1C2)C(=O)C(=O)NC1CC1 (stereo partly drawn) | 46 |  | > 10 | > 10 | 15 | > 10 |

Reference: ChEMBL document CHEMBL2440035, “Azetidines and spiro azetidines as novel P2 units in hepatitis C virus NS3 protease inhibitors” (Bioorg Med Chem Lett, 2013)
